Compound activity (PubChem)
The sample as a whole holds a higher share of hits than the screen did.
Insulin prom act = activators of insulin promoter-driven GFP, primary screen, imaging, TRM-6 cells, eGFP reporter, cell count; plate-scaled: unstimulated 0, stimulated control 100; activation, % at 2 µM; hit rate 0.81% among 130,000; AID 1296, 2008;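 active = activation at 2 µM above a set limit, confirmed on inspection of the cell images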;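 also: share of cells whose green reporter signal exceeds an intensity cutoff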
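Test system: human fetal islet-derived TRM-6 cells with tamoxifen-inducible insulin promoter–eGFP reporter; schedule: overnight tamoxifen, then two-day compound incubation at 37 °C; measured by: high-content imaging of fixed cells with Hoechst nuclear stain; evaluation: percent cells above green-intensity threshold, converted to percent activation versus plate controls; control set: stimulated and unstimulated wells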
Starred values were filed as active, the others as inactive.

SMILES | Insulin prom act
Cc1ccc(NC(=O)c2ccc(OC(=O)COc3ccc(Cl)c(C)c3)cc2)cc1 | -4
O=C(Nc1ccccc1N1CCOCC1)c1cccnc1 | 8
CCN1/C(=C/C=C/C=C/c2sc3ccccc3[n+]2CC)Sc2ccccc21 | 354*
COc1ccc(NC2CC(=O)N(c3cccc(C)c3)C2=O)cc1 (centres undefined) | 600*
CN(C)c1ccc(/C=N/NC(=O)C(=O)/C=C2\NC3(CCCC3)Cc3ccccc32)cc1 | -8
Nc1nc(CSc2nnnn2-c2ccccc2)nc(N2CCCc3ccccc32)n1 | 447*
O=C1CCC([N+](=O)[O-])C(c2ccccc2Cl)N1 (centres undefined) | 79*
O=C(CSc1nc2ccccc2s1)Nc1nccs1 | -3
Cn1c(=O)c2c(nc(CN3CCN(Cc4ccccc4)CC3)n2Cc2ccccc2)n(C)c1=O | -80
COc1nc(N)c(S(=O)(=O)c2ccc(C)cc2)cc1C#N | 197*
CNc1nc(Oc2ccc(C(=O)OC)cc2)nc(SC)n1 | 494*
Fc1cc(F)cc(NC(=S)Nc2ccccc2N2CCOCC2)c1 | -9
CC(C)Oc1ccc(NC(=O)c2ccncc2)cc1 | -75
COc1cccc(/C=N/NC(=O)CN2C(=O)NC3NC(=O)NC32)c1 (centres undefined) | 6
COC(=O)\C(C(C)=O)=C(/C=C/C=C/C=C/N(C)C)N(C)C | 2
CN(c1ccccc1C(=O)Nc1ccc(S(=O)(=O)N2CCOCC2)cc1)S(C)(=O)=O | 2
COc1ccc(NC(=O)OC(C)C)cc1 | -9
CC(C)(C)c1ccc(/C=N/NC(=S)NC2CCCCC2)cc1 | 421*
CN(C)C(=O)CN(c1ccc2c(c1)OCO2)S(C)(=O)=O | -71
Cn1c(SCc2nn[nH]n2)nc2c1c(=O)n(Cc1ccccc1Cl)c(=O)n2C | -3
O=C(NC1CCCCC1)C(c1cccs1)N(C(=O)c1ccccn1)c1ccccc1 (centres undefined) | 179
CCC(CC)C(=O)c1c[nH]c(C(=O)NCc2ccncc2)c1 | 7
CCNC(=O)CC1C(=O)N(c2ccccc2)C(=O)N1CCc1ccc(OC)c(OC)c1 (centres undefined) | 286
CC(C)c1ccc(-c2c(C#N)c(N)nc3c2CCCCC3)cc1 | -7
Cc1cccc(N(C(=O)Cn2nnc3ccccc32)C(C(=O)NCc2ccco2)c2ccncc2)c1C (centres undefined) | 9
SMILES | Insulin prom act
Cc1ccc(SC(C)C(=O)Nc2ncn[nH]2)cc1 (centres undefined) | 8
CCc1cccc2cc3c(N)c(C(=O)Nc4ccc(S(=O)(=O)N5CCCC5)cc4)sc3nc12 | 203*
CCc1ccc(N(C(=O)c2snc(C(N)=O)c2N)C(C(=O)NCCC(C)C)c2c[nH]c3ccccc23)cc1 (centres undefined) | 0
COc1ccc(Br)cc1C(=O)Nc1nnn(C)n1 | 0
C/C(N)=C(/C#N)C(=O)COC(=O)Cc1coc2cc(C)ccc12 | 7
CC(C)OC(=O)CN1C(=O)S/C(=C/c2ccc(N3CCCCC3)o2)C1=O | 170*
O=C(NC1CCCc2ccccc21)C1CCN(S(=O)(=O)c2ccccc2F)CC1 (centres undefined) | 0
Cc1cc(NC(=O)COC(=O)COc2ccc(C(=O)c3ccccc3)cc2)no1 | -8
O=c1[nH]c(CS(=O)(=O)c2ccccc2)nc2ccccc12 | 6
Cc1cccc(NS(=O)(=O)c2ccc3c(c2)OCCO3)c1 | -7
C=CCOC(=O)C1=C(C)Nc2nnnn2C1c1ccc(OC)cc1OC (centres undefined) | 3
CC1=CC(=C(C#N)C#N)C=C(C)N1CCN1CCNCC1 | 7
c1cncc(Nc2nc(-c3ccncc3)cs2)c1 | -4
COC(=O)CN1C(=O)S/C(=C/c2cc(C)n(C)c2C)C1=O | -4
Cc1cc(NC(=O)c2c(F)cccc2F)n(-c2nc3ccccc3[nH]2)n1 | 9
Cc1nc(SCC(O)CO)c([N+](=O)[O-])[nH]1 (centres undefined) | 293
O=C(Cc1cccs1)Nc1ccc(S(=O)(=O)N2CCCCC2)cc1 | 6
COc1cc(/C=N/NC(=O)c2ccc(-c3ccccc3)cc2)cc(OC)c1OC | 443*
O=C(/C=C/c1ccco1)NC(=S)Nc1cc(C(F)(F)F)ccc1N1CCOCC1 | 211*
CCCC(C)C(=O)NCc1ccc2c(c1)OCO2 (centres undefined) | 3
O=C(/C=C/c1ccccc1Cl)NCc1cccs1 | 178
CCOC(=O)N1CCC(N2CCN(S(=O)(=O)c3ccc4ccccc4c3)CC2)CC1 | 5
COCC(=O)Nc1nc(-c2ccccc2)ns1 | -38
O=C1Nc2ccccc2CCC1Sc1nnc(-c2ccc(Cl)cc2)s1 (centres undefined) | 143
C=CCNc1nc(Cl)nc(Nc2ccc(OCC)cc2)n1 | 7
SMILES | Insulin prom act
CCc1c(C)nc(N)n2c(SCC(=O)N3CCCC(C)C3)nnc12 (centres undefined) | 182*
CCOC(=O)N1CCN(C(=O)Cc2cccs2)CC1 | 7
Cc1noc(C)c1COc1cccc(C(=O)OCC(=O)NCCN2C(=O)CSC2=O)c1 | 7
Cc1cc(NC(=O)/C=C/c2ccc(F)cc2)n(-c2nc3ccccc3[nH]2)n1 | -10
Cc1ccc(S(=O)(=O)/C(C#N)=C/c2c(N3CC(C)OC(C)C3)nc3c(C)cccn3c2=O)cc1 (centres undefined) | -3
O=C(O)CC(NC(=O)c1ccc2c(c1)OCO2)c1cccc([N+](=O)[O-])c1 (centres undefined) | 464*
Cc1cc(C)n2nc(CCc3ccccc3)nc2n1 | 0
COc1ccc(-c2nnn(Cc3ccccc3F)n2)cc1 | 521*
C/C(Cl)=C\Cn1c(N2CCCCCC2)nc2c1c(=O)n(C)c(=O)n2C | 6
Cc1nccn1-c1cc(C(C)(C)C)nc2c(-c3ccccc3)cnn12 | -4
CCN(CC)S(=O)(=O)c1cccc(C(=O)Nc2sc3c(c2C(N)=O)CCCC3)c1 | -5
O=C(O)C(NS(=O)(=O)c1ccc(F)cc1)c1ccccc1 (centres undefined) | -6
CCCc1cc(-n2cnc3ccccc32)n2c(nc3ccccc32)c1C#N | 76*
Cc1cc(C(=O)CSc2ccc3c(c2)OCCO3)c(C)n1C1CC1 | 0
CC(C)Nc1nc(NC(C)C)nc(C(N)=O)n1 | 0
CN(C)S(=O)(=O)c1ccc(N2CCCC2)c(C(=O)Nc2nc(-c3ccc(F)c(F)c3)cs2)c1 | 414*
N#CC1=C(N)Oc2cc(N)ccc2C1C1CCCCC1 (centres undefined) | 333
COc1ccc(C(CC(=O)c2ccc(O)cc2)S(=O)(=O)c2ccc(C)cc2)cc1 (centres undefined) | -7
CCC(CC)C(=O)N1CCN(Cc2nc3ccccc3c(=O)[nH]2)CC1 | -10
N#C/C(=C\c1ccc(OC(=O)c2ccc(Br)s2)cc1)c1nc2ccccc2[nH]1 | 9
Cc1cccc(OCC(=O)NCc2cc(C)nc3ccccc23)c1 | 0
COC(=O)c1cc(-c2ccc(Cl)cc2Cl)n[nH]1 | -78
O=C1[C@H]2[C@H]3[C@H](O)[C@H](O)C/C(=N\OC[C@@H](O)COCc4ccco4)[C@@H]3CC[C@H]2C(=O)N1c1ccc(F)cc1F | -5
O=C(/C=C/c1ccc(OC2CSC2)cc1)c1ccc(Cl)cc1 | 4
Cc1ccccc1NC(=O)COc1ccc(Br)cc1C | 431*
Cc1c(OCc2nn[nH]n2)ccc2c3c(c(=O)oc12)CCCC3 | 108
O=C(CSc1nc2ccccc2c(=O)n1Cc1ccc(Cl)cc1)NCc1cccs1 | -7
